{
  "source": "ChEMBL document CHEMBL4004837",
  "about": "“Synthesis and Characterization of Urofuranoic Acids: In Vivo Metabolism of 2-(2-Carboxyethyl)-4-methyl-5-propylfuran-3-carboxylic Acid (CMPF) and Effects on in Vitro Insulin Secretion” (J Med Chem, 2017)",
  "key": {"[1]": {"test_system": "Liver", "assay": "(§1) Drug metabolism in CD1 mouse liver assessed as oxidative metabolites formation at 6 mg/kg, ip dosed once daily for 3 days followed by dosing of 1:1 mixtures of 2-(2-Carboxyethyl)-4-methyl-5-(1-propyl-1-13C)furan-3-carboxylic Acid and test compound on day 4 and 5 measured 1 hr post dose on day 5 by HPLC-MS analysis", "format": "ADME, organism-based", "conditions": "in vivo", "method_in_brief": "(§2)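 Mice received CMPF 6 mg/kg intraperitoneally for three days, then 1:1 labeled/unlabeled CMPF mixtures on days four and five. On day five they were euthanized 1 h post-dose, and plasma, adipose, muscle and liver were collected. Samples were analysed by HPLC-MS, with MS/MS of product ions. Metabolites were identified by the distinctive isotope patterns from the 1:1 label mixture.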"}, "[2]": {"assay": "(§3) Drug metabolism in CD1 mouse muscle assessed as diacylglycerol conjugate formation at 6 mg/kg, ip dosed once daily for 3 days followed by dosing of 1:1 mixtures of 2-(2-(Carboxy-13C)ethyl)-4-methyl-5-propylfuran-3-carboxylic-2-13C Acid and test compound on day 4 and 5 measured 1 hr post dose on day 5 by HPLC-MS analysis", "format": "ADME, organism-based, Muscle tissue", "conditions": "in vivo", "method_in_brief": "as §2"}, "[3]": {"test_system": "Plasma", "assay": "(§4) Drug metabolism in CD1 mouse plasma assessed as monoacylglycerol conjugate formation at 6 mg/kg, ip dosed once daily for 3 days followed by dosing of 1:1 mixtures of 2-(2-Carboxyethyl)-4-methyl-5-propyl-(3-13C-furan)-3-13Ccarboxylateand test compound on day 4 and 5 measured 1 hr post dose on day 5 by HPLC-MS analysis", "format": "ADME, organism-based", "conditions": "in vivo", "method_in_brief": "(§5)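 CMPF given 6 mg/kg i.p. once daily for three days. On days four and five, 1:1 mixtures of stable-isotope-labelled and unlabelled CMPF were dosed. Mice were killed 1 h after the day-five dose. Plasma, adipose, muscle and liver were collected and analysed by HPLC-MS (MS/MS for product ions). Metabolites were identified by their distinctive isotope patterns from the labelled/unlabelled mixture.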"}, "[4]": {"test_system": "HEK293", "assay": "Cytotoxicity against HEK293 cells assessed as fold change in capase3/7 activity by Caspase-Glo 3/7 assay relative to DMSO", "format": "cell-based", "conditions": "human"}, "[5]": {"assay": "as §1, with “muscle” for “liver”", "format": "ADME, organism-based, Muscle tissue", "conditions": "in vivo", "method_in_brief": "as §5"}, "[6]": {"test_system": "Plasma", "assay": "as §1, with “plasma” for “liver”, “loss of C2 carboxyl during fragmentation” for “oxidative metabolites formation”", "format": "ADME, organism-based", "conditions": "in vivo", "method_in_brief": "as §5"}, "[7]": {"assay": "Drug excretion in human urine assessed as CMPF formation", "format": "ADME"}, "[8]": {"assay": "Effect on insulin content in KCl-stimulated mouse pancreatic islet at 200 uM incubated for 24 hrs followed by KCl stimulation for 20 mins by HTRF assay", "format": "ADME, cell-based", "method_in_brief": "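Mouse islets treated with compounds at 200 µM. Insulin secretion was then measured under low- and high-glucose GSIS conditions and under KCl stimulation, and intracellular insulin content was measured. Mean of n = 4-5 experiments with SEM.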"}, "[9]": {"test_system": "Plasma", "assay": "(§6) Drug metabolism in CD1 mouse plasma assessed as glucuronide conjugate formation at 6 mg/kg, ip dosed once daily for 3 days followed by dosing of 1:1 mixtures of 2-(2-Carboxyethyl)-4-methyl-5-propyl-(3-13C-furan)-3-13Ccarboxylate and test compound on day 4 and 5 measured 1 hr post dose on day 5 by HPLC-MS analysis", "format": "ADME, organism-based", "conditions": "in vivo", "method_in_brief": "as §5"}, "[10]": {"test_system": "Liver", "assay": "as §1, with “diacylglycerol conjugate” for “oxidative metabolites”", "format": "ADME, organism-based", "conditions": "in vivo", "method_in_brief": "as §2"}, "[11]": {"test_system": "Plasma", "assay": "as §4, with “2-(2-(Carboxy-13C)ethyl)-4-methyl-5-propylfuran-3-carboxylic-2-13C Acid and” for “2-(2-Carboxyethyl)-4-methyl-5-propyl-(3-13C-furan)-3-13Ccarboxylateand”", "format": "ADME, organism-based", "conditions": "in vivo", "method_in_brief": "as §5"}, "[12]": {"assay": "(§7) Drug metabolism in CD1 mouse adipose assessed as oxidative metabolites formation at 6 mg/kg, ip dosed once daily for 3 days followed by dosing of 1:1 mixtures of 2-(2-Carboxyethyl)-4-methyl-5-propyl-(3-13C-furan)-3-13Ccarboxylateand test compound on day 4 and 5 measured 1 hr post dose on day 5 by HPLC-MS analysis", "format": "ADME, organism-based, Adipose tissue", "conditions": "in vivo", "method_in_brief": "as §2"}, "[13]": {"test_system": "Plasma", "assay": "as §4, with “glycerol” for “monoacylglycerol”", "format": "ADME, organism-based", "conditions": "in vivo", "method_in_brief": "as §5"}, "[14]": {"assay": "Drug metabolism in CD1 mouse muscle assessed as glycerol conjugate formation at 6 mg/kg, ip dosed once daily for 3 days followed by dosing of 1:1 mixtures of 2-(2-Carboxyethyl)-4-methyl-5-(1-propyl-1-13C)furan-3-carboxylic Acid and test compound on day 4 and 5 measured 1 hr post dose on day 5 by HPLC-MS analysis", "format": "ADME, organism-based, Muscle tissue", "conditions": "in vivo", "method_in_brief": "as §2"}, "[15]": {"test_system": "Liver", "assay": "as §6, with “liver” for “plasma”, “loss of C2 carboxyl during fragmentation” for “glucuronide conjugate formation”", "format": "ADME, organism-based", "conditions": "in vivo", "method_in_brief": "as §2"}, "[16]": {"test_system": "Plasma", "assay": "as §6, with “2-(2-Carboxyethyl)-4-methyl-5-(1-propyl-1-13C)furan-3-carboxylic Acid” for “2-(2-Carboxyethyl)-4-methyl-5-propyl-(3-13C-furan)-3-13Ccarboxylate”", "format": "ADME, organism-based", "conditions": "in vivo", "method_in_brief": "as §5"}, "[17]": {"test_system": "Liver", "assay": "as §7, with “liver” for “adipose”", "format": "ADME, organism-based", "conditions": "in vivo", "method_in_brief": "as §2"}, "[18]": {"test_system": "Plasma", "assay": "as §3, with “plasma” for “muscle”, “loss of C2 carboxyl during fragmentation” for “diacylglycerol conjugate formation”", "format": "ADME, organism-based", "conditions": "in vivo", "method_in_brief": "as §5"}, "[19]": {"test_system": "Plasma", "assay": "as §3, with “plasma” for “muscle”, “2-(2-Carboxyethyl)-4-methyl-5-(1-propyl-1-13C)furan-3-carboxylic” for “2-(2-(Carboxy-13C)ethyl)-4-methyl-5-propylfuran-3-carboxylic-2-13C”", "format": "ADME, organism-based", "conditions": "in vivo", "method_in_brief": "as §5"}, "[20]": {"test_system": "Plasma", "assay": "as §3, with “plasma” for “muscle”, “glycerol” for “diacylglycerol”", "format": "ADME, organism-based", "conditions": "in vivo", "method_in_brief": "as §5"}, "[21]": {"assay": "as §4, with “adipose” for “plasma”", "format": "ADME, organism-based, Adipose tissue", "conditions": "in vivo", "method_in_brief": "as §2"}, "[22]": {"assay": "as §4, with “adipose” for “plasma”, “diacylglycerol” for “monoacylglycerol”", "format": "ADME, organism-based, Adipose tissue", "conditions": "in vivo", "method_in_brief": "as §2"}, "[23]": {"assay": "as §6, with “adipose” for “plasma”, “loss of C2 carboxyl during fragmentation” for “glucuronide conjugate formation”", "format": "ADME, organism-based, Adipose tissue", "conditions": "in vivo", "method_in_brief": "as §2"}, "[24]": {"test_system": "Liver", "assay": "as §3, with “liver” for “muscle”", "format": "ADME, organism-based", "conditions": "in vivo", "method_in_brief": "as §2"}, "[25]": {"test_system": "Liver", "assay": "as §1, with “loss of C2 carboxyl during fragmentation” for “oxidative metabolites formation”", "format": "ADME, organism-based", "conditions": "in vivo", "method_in_brief": "as §2"}, "[26]": {"assay": "as §3, with “monoacylglycerol” for “diacylglycerol”", "format": "ADME, organism-based, Muscle tissue", "conditions": "in vivo", "method_in_brief": "as §2"}, "[27]": {"target": "CYP2C9 (Homo sapiens, UniProt P11712)", "sequence (P11712 whole entry)": "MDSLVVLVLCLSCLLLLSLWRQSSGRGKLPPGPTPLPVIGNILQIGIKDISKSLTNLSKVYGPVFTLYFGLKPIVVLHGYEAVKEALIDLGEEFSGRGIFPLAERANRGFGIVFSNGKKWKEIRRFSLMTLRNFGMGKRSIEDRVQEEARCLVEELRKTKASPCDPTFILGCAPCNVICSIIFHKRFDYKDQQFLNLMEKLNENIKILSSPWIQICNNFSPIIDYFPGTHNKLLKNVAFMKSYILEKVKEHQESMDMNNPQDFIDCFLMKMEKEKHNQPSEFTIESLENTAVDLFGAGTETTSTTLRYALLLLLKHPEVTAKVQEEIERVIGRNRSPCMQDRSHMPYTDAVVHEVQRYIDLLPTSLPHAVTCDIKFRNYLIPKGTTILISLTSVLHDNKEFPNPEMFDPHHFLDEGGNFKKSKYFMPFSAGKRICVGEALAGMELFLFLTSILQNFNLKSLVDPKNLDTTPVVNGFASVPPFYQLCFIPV", "assay": "Inhibition of human microsomal CYP2C9 at 10 uM after 10 mins by single quad LC/MS analysis", "format": "ADME", "conditions": "microsomes"}, "[28]": {"target": "CYP2D6 (Homo sapiens, UniProt P10635)", "sequence (P10635 whole entry)": "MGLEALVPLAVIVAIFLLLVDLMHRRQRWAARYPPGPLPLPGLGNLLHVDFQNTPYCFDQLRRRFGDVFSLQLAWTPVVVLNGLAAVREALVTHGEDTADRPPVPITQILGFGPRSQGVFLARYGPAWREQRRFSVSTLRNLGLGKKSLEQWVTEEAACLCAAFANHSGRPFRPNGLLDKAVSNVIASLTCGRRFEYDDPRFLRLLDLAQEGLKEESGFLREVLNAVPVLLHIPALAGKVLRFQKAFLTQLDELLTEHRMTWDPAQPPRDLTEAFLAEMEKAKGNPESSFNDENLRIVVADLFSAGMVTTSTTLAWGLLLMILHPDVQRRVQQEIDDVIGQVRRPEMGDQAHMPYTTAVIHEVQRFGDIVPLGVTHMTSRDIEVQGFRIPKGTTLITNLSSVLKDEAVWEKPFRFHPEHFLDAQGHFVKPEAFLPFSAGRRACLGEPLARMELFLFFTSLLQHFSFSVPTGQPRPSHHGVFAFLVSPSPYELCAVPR", "assay": "Inhibition of human microsomal CYP2D6 at 10 uM after 3 mins by single quad LC/MS analysis", "format": "ADME", "conditions": "microsomes"}},
  "data": [
    {"compound": "CCCc1oc(CCC(=O)O)c(C(=O)O)c1C", "values": [
      {"measurement": "Drug metabolism", "setting": "[1]", "result": "Metabolite_Notdetected"},
      {"measurement": "Drug metabolism", "setting": "[2]", "result": "Metabolite_Notdetected"},
      {"measurement": "Drug metabolism", "setting": "[3]", "result": "Metabolite_Notdetected"},
      {"measurement": "fold change (FC)", "setting": "[4]", "result": "0.8 to 1.1"},
      {"measurement": "Drug metabolism", "setting": "[5]", "result": "Metabolite_Notdetected"},
      {"measurement": "Drug metabolism", "setting": "[6]", "result": "Metabolite_Detected"},
      {"measurement": "Drug excretion", "setting": "[7]", "result": "1 to 5", "unit": "mg/day"},
      {"measurement": "Activity", "setting": "[8]", "result": "Non-Toxic"},
      {"measurement": "Drug metabolism", "setting": "[9]", "result": "Metabolite_Detected"},
      {"measurement": "Drug metabolism", "setting": "[10]", "result": "Metabolite_Notdetected"},
      {"measurement": "Drug metabolism", "setting": "[11]", "result": "Metabolite_Notdetected"},
      {"measurement": "Drug metabolism", "setting": "[12]", "result": "Metabolite_Notdetected"},
      {"measurement": "Drug metabolism", "setting": "[13]", "result": "Metabolite_Notdetected"},
      {"measurement": "Drug metabolism", "setting": "[14]", "result": "Metabolite_Notdetected"},
      {"measurement": "Drug metabolism", "setting": "[15]", "result": "Metabolite_Detected"},
      {"measurement": "Drug metabolism", "setting": "[16]", "result": "Metabolite_Detected"},
      {"measurement": "Drug metabolism", "setting": "[17]", "result": "Metabolite_Notdetected"},
      {"measurement": "Drug metabolism", "setting": "[18]", "result": "Metabolite_Detected"},
      {"measurement": "Drug metabolism", "setting": "[19]", "result": "Metabolite_Notdetected"},
      {"measurement": "Drug metabolism", "setting": "[20]", "result": "Metabolite_Notdetected"},
      {"measurement": "Drug metabolism", "setting": "[21]", "result": "Metabolite_Notdetected"},
      {"measurement": "Drug metabolism", "setting": "[22]", "result": "Metabolite_Notdetected"},
      {"measurement": "Drug metabolism", "setting": "[23]", "result": "Metabolite_Detected"},
      {"measurement": "Drug metabolism", "setting": "[24]", "result": "Metabolite_Notdetected"},
      {"measurement": "Drug metabolism", "setting": "[25]", "result": "Metabolite_Detected"},
      {"measurement": "Drug metabolism", "setting": "[26]", "result": "Metabolite_Notdetected"},
      {"measurement": "inhibition at 10 min, 10 µM", "setting": "[27]", "result": 0, "unit": "%"},
      {"measurement": "inhibition at 0.05 h, 10 µM", "setting": "[28]", "result": 0, "unit": "%"}
    ]}
  ]
}
